The list is not random: actives were taken first. Their share in the collection is about 1.2%.
ARFGAP1 inh – inhibitors of rat ARFGAP1 GAP activity, primary screen, biochemical, fluorescence polarization, GDP tracer. Arfgap1-stimulated ARF1 GTP hydrolysis, GDP FP detection. inhibition, % at 16.5 µM. ADP-ribosylation factor GTPase-activating protein 1 (Rattus norvegicus), Q62848. hit rate 0.26% among 360,000;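 active means inhibition above a per-plate limit, mean inhibition of low control wells plus 3 SD, cut at about 25% in these data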
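material = rat Arfgap1 catalytic domain, aa 1-136 | also added = human ARF1(Δ1-17)-GTP substrate | compound dosing = one concentration, 16.5 µM, DMSO 1.26% | times = GTP hydrolysis reaction 2 h at 25 °C | measured by = FP, GDP Alexa 633 tracer displaced from anti-GDP antibody, 620/688 nm | evaluation = percent inhibition of Arfgap1-stimulated GTP hydrolysis | replication = single well per compound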
procasp3 activ – activators of human procaspase-3 D3A mutant, primary screen, biochemical, absorbance, PC-3 D3A mutant, single concentration. recombinant procaspase-3 D3A, Ac-DEVD-pNA absorbance 405 nm. activation, % at 8.5 µM. hit rate 0.11% among 330,000. Caspase-3 (Homo sapiens), P42574;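 active means activation above the mean of all tested compounds plus 3 SD, cut at about 21% in these data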
Target sequence (P42574 whole entry D9A/D28A/D175A): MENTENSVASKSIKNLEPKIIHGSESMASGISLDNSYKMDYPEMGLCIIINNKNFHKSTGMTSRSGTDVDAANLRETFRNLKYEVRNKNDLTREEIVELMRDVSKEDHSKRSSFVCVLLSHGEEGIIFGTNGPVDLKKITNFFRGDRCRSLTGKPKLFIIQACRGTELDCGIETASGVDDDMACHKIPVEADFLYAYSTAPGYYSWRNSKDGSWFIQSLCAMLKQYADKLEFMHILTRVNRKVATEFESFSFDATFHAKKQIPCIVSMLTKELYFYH
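Assay system – Procaspase-3 D3A mutant · Benchmarks – DMSO low control, extra-enzyme high control · Technique – 405 nm absorbance of p-nitroaniline, reads at 0 and 120 min · Doses – 8.5 µM nominal · Measure – % activation between DMSO and enzyme-spiked controls · Also added – Ac-DEVD-pNA chromogenic peptide substrate · Schedule – 1 h compound preincubation, 2 h substrate hydrolysis at 25 °C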
ASAP1 GAP inh – inhibitors of human ASAP1 ArfGAP activity, primary screen, biochemical, fluorescence polarization | Arf-GAP with SH3 domain, ANK repeat and PH domain-containing protein 1 (Homo sapiens), … | ASAP1-stimulated ARF1 GTP hydrolysis, GDP FP detection | inhibition, % at 16.5 µM | hit rate 0.19% among 360,000 | AID 624377, 2012; in the data active means inhibition above about 25%
LANA-H2A inh – blockers of LANA interaction with H2A/H2B – biochemical, FP readout, HTS, primary screen; Protein LANA1 (Human herpesvirus 8 type P (isolate GK18)), Q9QR71; cell-free LANA-H2A/H2B peptide, fluorescence polarization; inhibition, % (no concentration beside the values); hit rate 0.6% among 320,000; AID 2629, 2010; in the data active means inhibition mostly above about 10%, no sharp cut-off; inactive means mostly below about 6.7%
procasp7 counter – procaspase-7 activators, primary screen, counter-screen for procaspase-3 activator project, biochemical, absorbance, HTS, human. Caspase-7 (Homo sapiens), P55210. recombinant procaspase-7, Ac-DEVD-pNA absorbance 405 nm; D23A/D198A/D206A triple mutant, cannot self-cleave; scale: DMSO 0, 5 µM enzyme 100. activation, % at 8.5 µM. hit rate 0.093% among 330,000;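 active means percent activation above the screen-wide mean plus 3 SD, cut at about 25% in these data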
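Assay system – Uncleavable procaspase-7 mutant enzyme · Quantity – 2 µM procaspase-7 mutant as dispensed · Times – 1 h preincubation, 2 h reaction · Dosing – single nominal 8.5 µM compound dose, 0.8% DMSO final · Buffer or medium – Zinc-free 50 mM HEPES buffer, pH 7.4, with NaCl and Triton X-100 · Detection – Epi-absorbance of released pNA at 405 nm, two timepoints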
CR mimetic SO – reduction of superoxide in aged yeast, primary screen, HTS | S. cerevisiae aged cells, superoxide DHE fluorescence; active compounds read low | superoxide response (% of plate mean), % at 10 µM | hit rate 0.18% among 330,000 | AID 2690, 2010;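 active means superoxide response under a set limit, about three screen SD below normal, cut at about 65% in these data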;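 further: yeast aged for seven days with compound at 30 °C before DHE staining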
ARFGAP1 confirm – ARFGAP1 inhibitor hit confirmation, biochemical, fluorescence polarization, triplicate; shares compounds with ARFGAP1 inh; ARFGAP1-stimulated ARF1 GTP hydrolysis, GDP tracer FP; inhibition, % at 16.5 µM; hit rate 30% among 890;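 active means average inhibition over triplicates above the hit cutoff set in the earlier primary screen, cut at about 25% in these data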
Target sequence (Q62848 whole entry, looked up): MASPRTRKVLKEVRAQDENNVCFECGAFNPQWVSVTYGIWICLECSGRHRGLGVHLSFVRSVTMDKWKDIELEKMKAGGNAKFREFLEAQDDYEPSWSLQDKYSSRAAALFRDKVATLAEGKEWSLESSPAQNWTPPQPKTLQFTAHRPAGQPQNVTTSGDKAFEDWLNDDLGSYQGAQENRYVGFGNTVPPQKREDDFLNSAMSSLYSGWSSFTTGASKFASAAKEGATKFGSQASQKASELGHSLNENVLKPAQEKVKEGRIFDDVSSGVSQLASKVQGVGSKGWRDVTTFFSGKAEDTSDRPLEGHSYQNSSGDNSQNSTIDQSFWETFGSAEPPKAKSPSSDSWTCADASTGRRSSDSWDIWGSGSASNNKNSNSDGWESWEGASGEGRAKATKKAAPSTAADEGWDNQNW
Numbers stand for hits.

Screening COc1ccc(-c2nc(C(=O)NCCCN3CCOCC3)cc3c2[nH]c2ccccc23)cc1OC returned ARFGAP1 inh 28, procasp3 activ inactive, ASAP1 GAP inh inactive, LANA-H2A inh inactive, procasp7 counter inactive, CR mimetic SO inactive and ARFGAP1 confirm inactive.
For COc1ccc(OC)c(CN2CCN(C(=O)c3cccc(S(=O)(=O)N(C)c4ccccc4)c3)CC2)c1 the results were ARFGAP1 inh inactive and ASAP1 GAP inh inactive.
Screening O=C(CCN1CCN(Cc2ccccc2)CC1)NNC(=O)Nc1cccc(Cl)c1 returned ARFGAP1 inh inactive, procasp3 activ inactive, ASAP1 GAP inh inactive, LANA-H2A inh inactive, procasp7 counter inactive and CR mimetic SO inactive.
`Cc1nn(-c2ccccc2)c(NC(=O)c2cccs2)c(-c2ccccc2Cl)c1=O` gave ARFGAP1 inh inactive, procasp3 activ inactive, ASAP1 GAP inh inactive, LANA-H2A inh inactive, procasp7 counter inactive and CR mimetic SO inactive.
For C=C(C)CSc1nc2sc3c(c2c(=O)n1-c1ccc(C)cc1)CCN(C)C3 the results were ARFGAP1 inh inactive and ASAP1 GAP inh inactive.
For O=C(COC(=O)c1cccc(Br)c1)NC1CCCCCCC1 the results were ARFGAP1 inh inactive and ASAP1 GAP inh inactive.
Screening COc1cc(C(=O)Nc2ccc3nc(N4CCN(C)CC4)cc(C)c3c2)cc(OC)c1OC returned ARFGAP1 inh 29, procasp3 activ inactive, ASAP1 GAP inh inactive, LANA-H2A inh inactive, procasp7 counter inactive, CR mimetic SO inactive and ARFGAP1 confirm 25.
CCCNC(=O)[C@H](Cc1c[nH]c2ccccc12)NC(=O)c1ccccc1Cl was read as ARFGAP1 inh inactive, procasp3 activ inactive, ASAP1 GAP inh inactive, LANA-H2A inh inactive, procasp7 counter inactive and CR mimetic SO inactive.
`Nc1ccccc1/C=C/c1ccccc1N` gave ARFGAP1 inh inactive and ASAP1 GAP inh inactive.
For CCOC(=O)C1=C(C(=O)OCC)C2N(Cc3ccc(C(F)(F)F)cc3)c3ccccc3[C@@]23C[C@@H](C(=O)OC)N(S(=O)(=O)c2ccc(OC)cc2)C3=N1 (stereo partly drawn) the results were ARFGAP1 inh inactive and ASAP1 GAP inh inactive.
For O=C(Nc1ccccc1)c1cccc2c(-c3cccnc3)coc12 the results were ARFGAP1 inh inactive and ASAP1 GAP inh inactive.
CCNC(=O)C1(C)CCCN1C(=O)c1cnc2ccccc2n1 (stereo not drawn) was read as ARFGAP1 inh inactive and ASAP1 GAP inh inactive.
For COc1ccc2nc(NC(=O)Cn3cnc4ccccc4c3=O)sc2c1 the results were ARFGAP1 inh 27.1, procasp3 activ inactive, ASAP1 GAP inh inactive, LANA-H2A inh 177.0, procasp7 counter inactive, CR mimetic SO inactive and ARFGAP1 confirm inactive.
For N#CCCn1cc(/C=N/O)c(-c2ccccc2)n1 the results were ARFGAP1 inh inactive, procasp3 activ inactive, ASAP1 GAP inh inactive, LANA-H2A inh inactive, procasp7 counter inactive and CR mimetic SO inactive.
COc1ccc2nc(/C=N/NC(=O)[C@H](CCSC)NC(=O)OC(C)(C)C)ccc2c1 was read as ARFGAP1 inh 27, procasp3 activ inactive, ASAP1 GAP inh inactive, LANA-H2A inh inactive, procasp7 counter inactive, CR mimetic SO inactive and ARFGAP1 confirm inactive.
For CC(=O)c1ccc(NC(=O)COC(=O)CCC2CCCC2)cc1 the results were ARFGAP1 inh inactive, procasp3 activ inactive, ASAP1 GAP inh inactive, LANA-H2A inh inactive, procasp7 counter inactive and CR mimetic SO inactive.
Screening Cc1ccc(S(=O)(=O)NCCC(=O)Nc2cccc(S(=O)(=O)N3CCCC3)c2)cc1C returned ARFGAP1 inh 34, procasp3 activ inactive, ASAP1 GAP inh inactive, procasp7 counter inactive, CR mimetic SO inactive and ARFGAP1 confirm inactive.
`C[C@H](O)[C@@H]1C(=O)N2CCc3c([nH]c4cccc(-c5ccccc5)c34)[C@@H]2C[C@@H]1N(C)C(=O)c1ccccc1` gave ARFGAP1 inh inactive and ASAP1 GAP inh inactive.
Screening CCC(=O)N1CCN=C1SCc1ccccc1Cl returned ARFGAP1 inh 29, procasp3 activ inactive, ASAP1 GAP inh inactive, LANA-H2A inh inactive, procasp7 counter inactive, CR mimetic SO inactive and ARFGAP1 confirm inactive.
`Cc1cc(=O)[nH]c(-c2cccnc2)n1` gave ARFGAP1 inh inactive, procasp3 activ inactive, ASAP1 GAP inh inactive, LANA-H2A inh inactive, procasp7 counter inactive and CR mimetic SO inactive.
For COc1cc(/C=N/Nc2ccc(C(F)(F)F)cn2)ccc1O the results were ARFGAP1 inh 29, procasp3 activ inactive, ASAP1 GAP inh inactive, LANA-H2A inh inactive, procasp7 counter inactive, CR mimetic SO inactive and ARFGAP1 confirm inactive.
COc1ccc(OCc2nnc(SCC(=O)c3ccccc3)o2)cc1 was read as ARFGAP1 inh 32, procasp3 activ inactive, ASAP1 GAP inh inactive, LANA-H2A inh inactive, procasp7 counter inactive, CR mimetic SO inactive and ARFGAP1 confirm inactive.
C#CCn1c(=NC(=O)c2ccc(Br)s2)sc2cccc(OC)c21 was read as ARFGAP1 inh inactive, procasp3 activ inactive, ASAP1 GAP inh inactive, LANA-H2A inh inactive, procasp7 counter inactive and CR mimetic SO inactive.
For Cc1ccc(C(=O)NCCCNc2ccc(C(F)(F)F)cc2[N+](=O)[O-])cc1 the results were ARFGAP1 inh 25, procasp3 activ inactive, ASAP1 GAP inh inactive, LANA-H2A inh inactive, procasp7 counter inactive, CR mimetic SO inactive and ARFGAP1 confirm inactive.
CC(C)c1cccc(C(C)C)c1NC(=O)OC1CCCCC1 was read as ARFGAP1 inh 28, ASAP1 GAP inh inactive and ARFGAP1 confirm inactive.
